From paper PMC6568187 (Theranostics, 2019)

Legend:
[1] = test system: U87-MG cells; experiment: Organelle co-localization; assay type: cell-based; settings: 20 µM, 37 °C, DMEM/F12 with 10% FBS pH 7.4
Procedure, shortened: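 50,000 U87-MG cells were plated in chamber wells and adhered overnight. Then 20 μM test compound for 30 min, two PBS washes, organelle trackers (LysoTracker Green DND 26, MitoTracker Green FM, BODIPY FL C5-ceramide–BSA, ER Tracker Green), then NucBlue 10 min. Confocal imaging, 60x water objective. Lasers: 488 nm for organelle stains, 405 nm for nuclei, 633 nm for dye. Cells re-imaged after 24 h in FluoroBrite DMEM + 10% FBS; co-localization expressed as Pearson's R.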

[2] = in DMSO; λex 730 nm; used as standard; listed as ICG; cited from earlier work
[3] = test system: U87-MG cells; experiment: Cytotoxicity assay; assay type: cell-based; settings: read-out: IC50 (cytotoxicity), 72 h in the dark, AlamarBlue
Procedure, shortened: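 U87-MG cells grown in DMEM with 10% FBS at 37 °C, 5% CO2, passaged at 70% confluency. Seeded at 5000 cells/well and left overnight. DMSO stocks (0.02 M) were diluted in protein-free hybridoma medium (PFHM-II) to final 0.01–80 μM, then incubated 72 h. AlamarBlue added for 2 h; fluorescence read at Ex/Em 560/590 nm. Viability = background-corrected signal vs full-viability control ×100; n=5, mean ± SD.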

[4] = test system: most cell lines; settings: read-out: IC50 (cytotoxicity); cited from earlier work
[5] = Photostability under LED illumination; assay type: physicochemical; settings: 780 nm LED
Procedure, shortened: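 Solutions in 10 mM PBS pH 7.4, and in H2O with 1% DMSO, were left open to air and illuminated with a 780 nm LED. Dyes were used either equimolar (20 µM) or diluted to equal absorbance at 780 nm (1.7–2.7 µM). Absorbance at 780 nm was read every 10 min up to 60 min and plotted against time.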

[6] = Photophysical properties; assay type: physicochemical; settings: 10 mM PBS buffer pH 7.4
Procedure, shortened: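 Dyes in 10 mM PBS pH 7.4, 1 cm cuvettes. Excitation 730 nm; integrated emission 740–900 nm, with maximum absorbance kept below 0.1. Quantum yield came from the gradient of integrated fluorescence vs absorbance over several concentrations, referenced to ICG in DMSO (Φ 0.13). Relative absorbance and fluorescence were compared at 5 µM in the same buffer.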

[7] = Solubility measurement by UV absorbance; assay type: physicochemical
Procedure, shortened: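 DMSO stocks (100 mM) were diluted to 0–1000 μM in 10 mM PBS pH 7.4 with 1% DMSO; H2O and DMEM ± 10% FBS were also tested. Samples were shaken in the dark 6 h at room temperature (25 °C), equilibrated overnight and centrifuged at 600 x g for 15 min. Supernatant absorbance was read at 780 nm against blank, in triplicate.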

[8] = In vivo biodistribution and clearance; settings: normal CD-1 mice, 25 nmol intravenous, imaging 0.5-4 h
[9] = Aggregation: concentration dependence of absorbance spectra; assay type: physicochemical; settings: 1.25 - 20 µM in 10 mM pH 7.4 PBS buffer

| photostability ([5]; 1 h, A 2.7 µM, B 2 µM, 1 1.7 µM (same absorbance at 780 nm), 10 mM pH 7.4 PBS) | photodecomposition t1/2 ([5]; same absorbance at 780 nm, 10 mM pH 7.4 PBS buffer) [min] | brightness (εmax x Φ) [6] | εmax [6] [cm^-1M^-1] | λabs [6] [nm] | λem [6] [nm] | ∆λ (Stokes' shift) [6] [nm] | relative brightness ([6]; relative to A) | Φ (fluorescence quantum yield) ([6]; λex 730 nm, standard A in DMSO) | solubility (soluble up to) ([7]; 10 mM pH 7.4 PBS buffer) [µM] | concentration at which it begins to aggregate ([7]; H2O) [µM] | solubility ([7]; in water, 25 °C) | H-aggregation from absorbance spectra [9] | SMILES | localization after time 0.5 h [1] | localization after time 24 h [1] | Φ (fluorescence quantum yield) of the standard [2] | IC50 [3] [µM] | IC50 [4] [µM] | organ signal / excretion [8] |
| --- | --- | --- | --- | --- | --- | --- | --- | --- | --- | --- | --- | --- | --- | --- | --- | --- | --- | --- | --- |
|  |  |  |  |  |  |  |  |  |  |  |  |  | CC1(C)C(/C=C/C=C/C=C/C=C2\N(CCCCS(=O)(=O)O)c3ccc4ccccc4c3C2(C)C)=[N+](CCCCS(=O)(=O)[O-])c2ccc3ccccc3c21 [compound A, indocyanine green] | golgi and ER | golgi and lysosome | 0.13 |  |  |  |
| least stable and decomposed | < 10 | 3689 | 149940 | 775 | 799 | 24 | 1.90 | 0.025 | ≥ 1000 | 100 | much less soluble | blue-shifted shoulder | CC1(C)C(/C=C/C2=C(Cl)C(=C/C=C3\N(CCCCCC(=O)O)c4ccccc4C3(C)C)/CCC2)=[N+](CCCCCC(=O)O)c2ccccc21 [compound B] | mitochondria | mitochondria and lysosome |  | 19.1 ± 1.01 | ~20 | high signal in the liver and low signal in duodenum even after 4 h post-injection |
